According to ChEMBL document CHEMBL3352462, “Aldosterone synthase inhibitors as promising treatments for mineralocorticoid dependent cardiovascular and renal diseases” (J Med Chem, 2014):
One block for each compound: values may come before it.

Tests used:
[1] = species on record: Homo sapiens; experiment: Decrease in diastolic blood pressure in hypertension patient at 50 mg, bid for 8 weeks; format: functional, Artery
[2] = species on record: Homo sapiens; experiment: Increase in aldosterone level in sodium depleted healthy human urine; format: functional
[3] = species on record: Homo sapiens; experiment: Increase in aldosterone level in sodium depleted healthy human plasma; format: functional
[4] = species on record: Homo sapiens; experiment: Increase in aldosterone level in primary aldosteronism patient plasma at 50 mg, bid for 31 days; format: functional
[5] = species on record: Homo sapiens; experiment: Selectivity ratio of IC50 for human CYP11B1 to IC50 for human CYP11B2
Procedure, shortened: (§1)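 Whole-cell assay in V79MZ (Chinese hamster lung fibroblast) cells stably expressing human CYP11B2; a parallel line stably expressing human CYP11B1 gives the counter-target IC50. Selectivity is expressed as the CYP11B1/CYP11B2 IC50 ratio.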

[6] = target: T1, Cytochrome P450 11B2, mitochondrial (Homo sapiens, UniProt P19099); experiment: Inhibition of human aldosterone synthase
T1 sequence (P19099 whole entry): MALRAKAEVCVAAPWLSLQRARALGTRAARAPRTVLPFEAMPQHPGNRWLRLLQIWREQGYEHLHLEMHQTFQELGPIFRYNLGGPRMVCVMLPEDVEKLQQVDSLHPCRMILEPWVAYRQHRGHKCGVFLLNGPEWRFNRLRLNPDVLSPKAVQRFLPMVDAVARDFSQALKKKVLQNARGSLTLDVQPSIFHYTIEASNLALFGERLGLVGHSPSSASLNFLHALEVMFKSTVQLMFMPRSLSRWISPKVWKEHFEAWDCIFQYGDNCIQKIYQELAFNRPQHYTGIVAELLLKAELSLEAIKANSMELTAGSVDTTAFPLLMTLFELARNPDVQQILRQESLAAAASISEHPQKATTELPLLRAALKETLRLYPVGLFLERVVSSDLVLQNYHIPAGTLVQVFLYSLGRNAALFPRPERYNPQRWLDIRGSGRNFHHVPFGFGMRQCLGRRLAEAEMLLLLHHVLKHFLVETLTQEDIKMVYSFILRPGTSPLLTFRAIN

[7] = target: T2, Cytochrome P450 11B1, mitochondrial (Homo sapiens, UniProt P15538); experiment: Inhibition of human CYP11B1 expressed in NCI-H295R cells at 100 nM; format: cell-based
T2 sequence (P15538 whole entry): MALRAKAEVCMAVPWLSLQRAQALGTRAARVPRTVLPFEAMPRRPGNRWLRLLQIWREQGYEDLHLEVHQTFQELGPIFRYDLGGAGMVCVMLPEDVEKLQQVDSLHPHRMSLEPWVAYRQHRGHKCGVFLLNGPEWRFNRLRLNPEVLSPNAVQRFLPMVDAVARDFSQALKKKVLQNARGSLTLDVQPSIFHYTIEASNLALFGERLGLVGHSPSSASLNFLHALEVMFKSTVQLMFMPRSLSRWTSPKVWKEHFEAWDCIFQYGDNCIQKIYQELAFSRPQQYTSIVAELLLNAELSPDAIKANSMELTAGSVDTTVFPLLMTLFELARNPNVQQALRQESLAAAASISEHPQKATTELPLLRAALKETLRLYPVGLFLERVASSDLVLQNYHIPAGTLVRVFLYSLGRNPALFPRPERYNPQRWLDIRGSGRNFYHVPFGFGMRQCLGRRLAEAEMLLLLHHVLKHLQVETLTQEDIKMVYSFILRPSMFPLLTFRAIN

[8] = test system: Rattus norvegicus; experiment: Decrease in aldosterone level Wistar rat plasma at 4 mg/kg, po measured after 2 hrs by radioimmunoassay; format: functional
[9] = target: T1, Cytochrome P450 11B2, mitochondrial; experiment: Inhibition of human aldosterone synthase in homogenized rat glomerulosa tissue
[10] = Tmax in sodium depleted healthy human; details: in vivo
[11] = Elimination half life in sodium depleted healthy human; details: in vivo
[12] = target: T3, Cytochrome P450 1A2 (Homo sapiens, UniProt P05177); experiment: Inhibition of CYP1A2 (unknown origin); format: ADME
T3 sequence (P05177 whole entry): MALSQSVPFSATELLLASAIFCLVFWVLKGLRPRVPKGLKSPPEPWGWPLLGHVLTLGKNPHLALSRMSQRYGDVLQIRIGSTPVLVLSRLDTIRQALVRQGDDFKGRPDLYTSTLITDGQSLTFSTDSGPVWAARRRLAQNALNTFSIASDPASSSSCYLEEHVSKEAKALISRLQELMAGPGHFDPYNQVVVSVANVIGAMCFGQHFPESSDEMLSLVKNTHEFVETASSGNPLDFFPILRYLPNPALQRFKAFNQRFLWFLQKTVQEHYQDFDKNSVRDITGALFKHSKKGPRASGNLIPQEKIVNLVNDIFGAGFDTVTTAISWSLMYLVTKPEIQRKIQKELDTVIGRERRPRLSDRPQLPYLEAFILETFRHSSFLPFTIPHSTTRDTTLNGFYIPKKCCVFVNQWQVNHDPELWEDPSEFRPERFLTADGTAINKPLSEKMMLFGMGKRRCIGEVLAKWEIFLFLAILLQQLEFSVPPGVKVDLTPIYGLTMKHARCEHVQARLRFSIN

[13] = test system: Rattus norvegicus; experiment: Decrease in myocardial fibrosis in SHR rat at 1.2 mg/kg/day, po; details: Myocardium, read-out: INH
[14] = target: T1, Cytochrome P450 11B2, mitochondrial; experiment: Inhibition of human aldosterone synthase expressed in V79 MZ cells assessed as inhibition of aldosterone synthesis; format: cell-based, V79MZ
[15] = target: T1, Cytochrome P450 11B2, mitochondrial; experiment: Inhibition of human CYP11B2 expressed in NCI-H295R cells assessed as reduction in aldosterone formation; format: cell-based
[16] = target: T1, Cytochrome P450 11B2, mitochondrial; experiment: Inhibition of human aldosterone synthase by cell based assay
[17] = target: T4, Cytochrome P450 11B2, mitochondrial (Rattus norvegicus, UniProt P30099); experiment: Inhibition of aldosterone synthase in rat adrenal assessed as decrease in aldosterone level at 100 uM
T4 sequence (P30099 whole entry): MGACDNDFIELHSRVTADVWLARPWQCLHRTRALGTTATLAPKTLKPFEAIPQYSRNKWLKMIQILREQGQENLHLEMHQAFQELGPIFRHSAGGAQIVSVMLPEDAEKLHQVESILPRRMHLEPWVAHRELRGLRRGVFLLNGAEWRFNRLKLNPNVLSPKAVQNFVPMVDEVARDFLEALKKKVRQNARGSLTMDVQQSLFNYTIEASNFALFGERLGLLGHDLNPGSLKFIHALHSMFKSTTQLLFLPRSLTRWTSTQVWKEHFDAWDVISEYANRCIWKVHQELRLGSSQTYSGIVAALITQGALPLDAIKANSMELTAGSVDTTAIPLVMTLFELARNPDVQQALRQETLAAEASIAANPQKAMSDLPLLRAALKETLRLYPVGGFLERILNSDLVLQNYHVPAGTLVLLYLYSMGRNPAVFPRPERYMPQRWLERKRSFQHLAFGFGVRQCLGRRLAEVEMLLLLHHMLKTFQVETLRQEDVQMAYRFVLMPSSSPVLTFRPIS

[18] = target: T4, Cytochrome P450 11B2, mitochondrial; experiment: Inhibition of aldosterone synthase in rat adrenal assessed as decrease in 18-OH-corticosterone level at 100 uM
[19] = target: T1, Cytochrome P450 11B2, mitochondrial; experiment: Inhibition of human CYP11B2 expressed in G402 cells; format: cell-based, G-402
[20] = target: T1, Cytochrome P450 11B2, mitochondrial; experiment: Inhibition of human aldosterone synthase expressed in V79 MZ cells; format: cell-based, V79MZ; procedure, shortened: as §1
[21] = test system: Rattus norvegicus; experiment: Decrease in corticosterone level Wistar rat plasma at 4 mg/kg, po measured after 2 hrs by radioimmunoassay; format: functional

- IC50 [6]: 3 nM
- inhibition at 0.1 µM [7]: 94%
Structure (SMILES): CCOC(=O)c1cncn1C1c2ccccc2C(=O)OC1(C)C (stereo not drawn)

- IC50 [9]: 50 nM
Structure (SMILES): c1ccc2c(-c3cccc4cncn34)cccc2c1

- Tmax [10]: 1 h
- half-life [11]: 4 h
Structure (SMILES): N#Cc1ccc([C@H]2CCc3cncn32)c(F)c1 [OSILODROSTAT]

- Ratio IC50 [5]: 322
Structure (SMILES): CCS(=O)(=O)NCc1cncc(-c2c(C)c3ccccc3n2C)c1

- IC50 [15]: 5 nM
Structure (SMILES): CCS(=O)(=O)N(Cc1cncc(-c2cccc(Cl)c2Cl)c1)C1CC1

- IC50 [19]: 2.8 nM
- Ratio IC50 [5]: 589
Structure (SMILES): CC1(C)c2cc(Cl)ccc2C(=O)N1c1cncc(C2CCCN(S(C)(=O)=O)C2)n1 (stereo not drawn)

- Ratio IC50 [5]: 128
- IC50 [20]: 2.2 nM
Structure (SMILES): Cc1cncc(-c2cc3n(n2)CCC(=O)N3)c1

- Ratio IC50 [5]: > 1000
Structure (SMILES): Cn1c(-c2cncc3ccccc23)nc2ccc(F)c(F)c21

Further lines, the compound ahead of its results:

Structure (SMILES): COC(=O)[C@@H]1CC2=CC(=O)CC[C@]2(C)[C@@]23O[C@@H]2C[C@@]2(C)[C@@H](CC[C@@]24CCC(=O)O4)[C@H]13 [EPLERENONE]
- Activity [1]: -7.9 mmHg
- Activity [2]: 88%
- Activity [3]: 38%
- Activity [4]: 89%

Structure (SMILES): Cc1ccncc1-c1cc(F)c2c(c1)CCc1nnc(C)n1-2
- Ratio IC50 [5]: 421

Structure (SMILES): CSc1ccc(C2CCCn3cncc32)cc1 (stereo not drawn)
- inhibition in vivo at 4 mg/kg [8]: 62%

Structure (SMILES): c1cncc(C2CCCCCCC2)c1
- IC50 [12]: > 100000 nM
- Ratio IC50 [5]: 50

Structure (SMILES): N#Cc1ccc([C@H]2CCCc3cncn32)cc1 [DEXFADROSTAT]
- inhibition in vivo at 1.2 mg/kg/day [13]: 50%

Structure (SMILES): CN[C@@H]1C[C@H]2O[C@@](C)([C@@H]1OC)n1c3ccccc3c3c4c(c5c6ccccc6n2c5c31)C(=O)NC4 [STAUROSPORINE]
- IC50 [14]: 11 nM

Structure (SMILES): CC(O)c1c(F)cncc1-c1cc2cc(Cl)c(F)cc2o1 (stereo not drawn)
- IC50 [15]: 2.5 nM
- Ratio IC50 [5]: 427

Structure (SMILES): Oc1ccc2c(c1)CC(Cc1ccncc1)C2 (stereo not drawn)
- IC50 [16]: 59 nM
- Ratio IC50 [5]: < 5

Structure (SMILES): CC(=O)S[C@@H]1CC2=CC(=O)C=C[C@]2(C)[C@H]2CC[C@@]3(C)[C@@H]([C@@H]4C[C@@H]4[C@@]34CCC(=O)O4)[C@H]12 [MESPIRENONE]
- inhibition at 100 µM [17]: > 40%
- inhibition at 100 µM [18]: > 40%

Structure (SMILES): COc1cccc2c1CCC1C(c3cnc[nH]3)C21 (stereo not drawn)
- IC50 [16]: 41 nM
- Ratio IC50 [5]: 2

Structure (SMILES): Cn1c(=O)oc2cc(-c3cncc(C(O)C(F)(F)F)c3)ccc21 (stereo not drawn)
- IC50 [15]: 1.4 nM

Structure (SMILES): N#Cc1ccc2c(c1)C1(CCC2)OCCn2cncc21 (stereo not drawn)
- inhibition in vivo at 4 mg/kg [8]: 82%
- inhibition in vivo at 4 mg/kg [21]: 15%
